Test results taken from ChEMBL document CHEMBL4270661 (Bioorg Med Chem, 2018).
Calls of active or inactive are those of the source. No cut-off for these calls is given here.

Columns and labels:
[1] = Induction of microtubule depolymerization in rat A10 cells assessed as cellular microtubule loss incubated for 18 hrs by DAPI staining-based indirect immunofluorescence assay; format: cell-based; conditions: A10, 18 h
[2] = molecular target: T1, Tubulin (Homo sapiens) (UniProt P68371+Q9H4B7+P0DPH7+P68366+Q13509+Q71U36+P04350+Q3ZCM7+P07437+P68363+Q9BQE3+Q6PEY2+Q13885+Q9BVA1+Q9BUF5); assay: Inhibition of [3H]-colchicine binding to tubulin (unknown origin) at 5 uM relative to control; format: protein-complex assay
[3] = system: MDA-MB-435; assay: Antiproliferative activity against human MDA-MB-435 cells after 48 hrs by sulforhodamine B assay; format: functional, cell-based; conditions: MDA-MB-435, 48 h
Method in brief: (§1)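 SRB assay: cells plated at set densities, left 24 h to attach and grow, then exposed in triplicate wells to a concentration range for 48 h (DMSO vehicle). Cells fixed, protein stained with SRB. Cells kept at 37 °C, 5% CO2.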

[4] = molecular target: T1, Tubulin (Homo sapiens); assay: Inhibition of [3H]-colchicine binding to tubulin (unknown origin) at 0.5 uM relative to control; format: protein-complex assay
[5] = system: HeLa; assay: Antiproliferative activity against human HeLa cells after 48 hrs by sulforhodamine B assay; format: functional, cell-based; method in brief: as §1
[6] = system: HeLa; assay: Antiproliferative activity against human HeLa cells expressing wild type beta3 tubulin after 48 hrs by sulforhodamine B assay; format: functional, cell-based; method in brief: as §1
[7] = Resistance index, ratio of IC50 for human HeLa cells expressing wild type beta3 tubulin to IC50 for human HeLa cells; format: functional
Method in brief: (§2)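 Relative resistance (Rr): IC50 in resistant line divided by IC50 in isogenic parental line, from 48 h SRB assays (HeLa WT βIII vs HeLa; SK-OV-3/MDR-1-6/6 vs SK-OV-3).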

[8] = system: SK-OV-3; assay: Antiproliferative activity against human SKOV3 cells after 48 hrs by sulforhodamine B assay; format: functional, cell-based; conditions: SK-OV-3, 48 h; method in brief: as §1
[9] = Antiproliferative activity against human SKOV3-MDR1-M6/6 cells after 48 hrs by sulforhodamine B assay; format: functional; conditions: SKOV3-MDR1-M6/6, 48 h; method in brief: as §1
[10] = Resistance index, ratio of IC50 for human SKOV3-MDR1-M6/6 cells to IC50 for human SKOV3 cells; format: functional; method in brief: as §2
[11] = system: MDA-MB-435; assay: Antitumor activity against human MDA-MB-435 cells xenografted in athymic Foxn1nu/Foxn1nu mouse assessed as tumor growth inhibition at 75 mg/kg, ip, administered on day 1,2,3,4 and 9; format: functional, organism-based
Method in brief: (§3)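 Female athymic nude mice, 6 weeks old, bilateral flank implants of MDA-MB-435 tumor fragments. Grouped at ~200 mm³ (5 mice, 10 tumors per group), randomized. 75 mg/kg ip per dose, stock in ethanol or water diluted in PBS (<5% solvent), vs untreated controls. Caliper volume (width × length × height), tumor mass at trial end (day 15), mean ± SEM.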

[12] = system: Mus musculus; assay: Toxicity in athymic Foxn1nu/Foxn1nu mouse xenografted with human MDA-MB-435 cells assessed as body weight loss at 75 mg/kg, ip, administered on day 1,2,3,4 and 9; format: organism-based; conditions: in vivo
Method in brief: (§4)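 Female athymic nude mice bearing bilateral MDA-MB-435 flank tumors, 10 tumors per group, given 75 mg/kg ip (PBS, <5% solvent). Individual body weights tracked through the trial as percent change, mean ± SEM, vs untreated controls.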

[13] = system: Mus musculus; assay: Toxicity in athymic Foxn1nu/Foxn1nu mouse xenografted with human MDA-MB-435 cells assessed as occurence of neurological side effects at 75 mg/kg, ip, administered on day 1,2,3,4 and 9; format: organism-based; conditions: in vivo
[14] = system: MDA-MB-231; assay: Antitumor activity against human MDA-MB-231 cells xenografted in athymic Foxn1nu/Foxn1nu mouse assessed as tumor growth inhibition at 10 mg/kg, ip, administered on day 1,2,3,8,9 and 10; format: functional, organism-based
[15] = system: NCI/ADR-RES; conditions: Homo sapiens, 10 mg/kg
[16] = system: MDA-MB-435; assay: Antitumor activity against human MDA-MB-435 cells xenografted in athymic Foxn1nu/Foxn1nu mouse assessed as tumor growth inhibition at 75 mg/kg, ip, administered on day 1,2,3,4,7,9 and 11; format: functional, organism-based; method in brief: as §3
[17] = system: Mus musculus; assay: Toxicity in athymic Foxn1nu/Foxn1nu mouse xenografted with human MDA-MB-435 cells assessed as body weight loss at 75 mg/kg, ip, administered on day 1,2,3,4,7,9 and 11; format: organism-based; conditions: in vivo; method in brief: as §4
[18] = system: Mus musculus; assay: Toxicity in athymic Foxn1nu/Foxn1nu mouse xenografted with human MDA-MB-435 cells assessed as occurence of neurological side effects at 75 mg/kg, ip, administered on day 1,2,3,4,7,9 and 11; format: organism-based; conditions: in vivo
[19] = system: MDA-MB-231; assay: Antitumor activity against human MDA-MB-231 cells xenografted in athymic Foxn1nu/Foxn1nu mouse assessed as tumor growth inhibition at 75 mg/kg, ip, administered on day 1,2,3,8,9 and 10; format: functional, organism-based
[20] = system: NCI/ADR-RES; assay: Antitumor activity against p-gp expressing human NCI/ADR-RES cells xenografted in athymic Foxn1nu/Foxn1nu mouse assessed as tumor growth inhibition at 75 mg/kg, ip administered on day 1,3 and 5 measured on day 9; format: functional, organism-based
Method in brief: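 Female athymic nude mice, bilateral flank NCI/ADR-RES (Pgp-expressing) tumor transplants, 8-9 tumors per group. […] Caliper tumor volume, mean ± SEM, compared on day 9 when the trial was stopped.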

## COc1ccc(N(C)c2nc(C)nc3cc[nH]c23)cc1
[1]
  EC50: 1200 nM
[2]
  inhibition: 60%

## CCn1ccc2nc(C)nc(N(C)c3ccc(OC)cc3)c21
[1]
  EC50: 28 nM
[3]
  IC50: 10.8 nM
[2]
  inhibition: 96%
[4]
  inhibition: 79%
[5]
  IC50: 17 nM
[6]
  IC50: 14 nM
[7]
  Ratio IC50: 0.8
[8]
  IC50: 17 nM
[9]
  IC50: 19.3 nM
[10]
  Ratio IC50: 1.1

## COc1ccc2c(c1)CCCN2c1nc(C)nc2cc[nH]c12
[1]
  EC50: 230 nM
[2]
  inhibition: 70%

## CCCCn1ccc2nc(C)nc(N(C)c3ccc(OC)cc3)c21.Cl
[1]
  EC50: 32 nM
[3]
  IC50: 27 nM
[2]
  inhibition: 96%
[4]
  inhibition: 82%
[5]
  IC50: 14 nM
[6]
  IC50: 10 nM
[7]
  Ratio IC50: 0.7
[8]
  IC50: 13 nM
[9]
  IC50: 15 nM
[10]
  Ratio IC50: 1.2

## COc1ccc(Nc2nc(C)nc3cc[nH]c23)cc1
[1]
  EC50: > 10000 nM
[2]
  inhibition: 5.8%

## COc1ccc(N(C)c2nc(C)nc3ccn(CC(C)C)c23)cc1.Cl
[1]
  EC50: 55 nM
[3]
  IC50: 39 nM
[2]
  inhibition: 95%
[4]
  inhibition: 67%
[5]
  IC50: 26 nM
[6]
  IC50: 23 nM
[7]
  Ratio IC50: 0.9
[8]
  IC50: 26 nM
[9]
  IC50: 25 nM
[10]
  Ratio IC50: 1

## COc1ccc(Nc2nc(C)nc3ccn(C)c23)c(OC)c1
[1]
  EC50: > 10000 nM
[2]
  inhibition: 14%

## COc1ccc(N(C)c2nc(C)nc3ccn(C)c23)cc1.Cl
[1]
  EC50: 7.4 nM
[3]
  IC50: 4.3 nM
[2]
  inhibition: 99%
[4]
  inhibition: 79%
[5]
  IC50: 5 nM
[6]
  IC50: 4.3 nM
[7]
  Ratio IC50: 0.9
[8]
  IC50: 5.2 nM
[9]
  IC50: 6 nM
[10]
  Ratio IC50: 1.2
[11]
  TGI: Active
[12]
  Activity: Non-Toxic
[13]
  Activity: Toxic

## COc1ccc(Nc2nc(C)nc3cc[nH]c23)c(OC)c1
[1]
  EC50: > 10000 nM
[2]
  inhibition: 0%

## COc1ccc(/C=C\c2cc(OC)c(OC)c(OC)c2)cc1O [COMBRETASTATIN A4]
[1]
  EC50: 9.8 nM
[9]
  IC50: 7 nM

## CC(=O)O[C@H]1C(=O)[C@@]2(C)[C@H]([C@H](OC(=O)c3ccccc3)[C@]3(O)C[C@H](OC(=O)[C@H](O)[C@@H](NC(=O)c4ccccc4)c4ccccc4)C(C)=C1C3(C)C)[C@]1(OC(C)=O)CO[C@@H]1C[C@@H]2O [PACLITAXEL]
[8]
  IC50: 5 nM
[14]
  TGI: Active
[15]
  TGI: inactive

## COc1ccc2c(c1)CCCN2c1nc(C)nc2ccn(C)c12.Cl
[1]
  EC50: 39 nM
[3]
  IC50: 21 nM
[2]
  inhibition: 98%
[4]
  inhibition: 72%
[5]
  IC50: 27 nM
[6]
  IC50: 33 nM
[7]
  Ratio IC50: 1.2
[8]
  IC50: 30 nM
[9]
  IC50: 31.5 nM
[10]
  Ratio IC50: 1.1

## CCCn1ccc2nc(C)nc(N(C)c3ccc(OC)cc3)c21.Cl
[1]
  EC50: 20 nM
[3]
  IC50: 9 nM
[2]
  inhibition: 97%
[4]
  inhibition: 86%
[5]
  IC50: 5.9 nM
[6]
  IC50: 5.1 nM
[7]
  Ratio IC50: 0.9
[8]
  IC50: 5 nM
[9]
  IC50: 7 nM
[10]
  Ratio IC50: 1.4
[16]
  TGI: Active
[17]
  Activity: Non-Toxic
[18]
  Activity: Non-Toxic
[19]
  TGI: Active
[20]
  TGI: Active

## COc1ccc(Nc2nc(C)nc3ccn(C)c23)cc1
[1]
  EC50: > 10000 nM
[2]
  inhibition: 4.2%

## COc1ccc(N(C)c2nc(C)nc3ccn(C(C)C)c23)cc1.Cl
[1]
  EC50: 42 nM
[3]
  IC50: 21 nM
[2]
  inhibition: 92%
[4]
  inhibition: 60%
[5]
  IC50: 32 nM
[6]
  IC50: 20 nM
[7]
  Ratio IC50: 0.6
[8]
  IC50: 31 nM
[9]
  IC50: 58 nM
[10]
  Ratio IC50: 1.9
